{"source": "ChEMBL document CHEMBL1212693", "about": "“Dorsomorphin inhibits BMP signals required for embryogenesis and iron metabolism” (Nat Chem Biol, 2008)", "key": {"Danio rerio [1]": {"species": "Danio rerio", "assay": "Inhibition of BMPR1 in zebrafish assessed as penetrance of normal embryonic axis dorsalization at 10 uM treated at 4 to 8 hrs post-fertilization measured at 48 hrs", "design": "scale not given: the % may be the effect or the level left"}, "Danio rerio [2]": {"species": "Danio rerio", "assay": "Inhibition of BMPR1 in zebrafish assessed as penetrance of moderate embryonic axis dorsalization at 10 uM treated continuously from 6 hrs post-fertilization measured at 48 hrs", "design": "scale not given: the % may be the effect or the level left", "summary_of_the_method": "(§1)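 Compound added at the stated times and concentrations. Gross morphology scored visually at up to 48 h.p.f. for dorsalization of the embryonic axis.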"}, "Danio rerio [3]": {"species": "Danio rerio", "assay": "Inhibition of BMPR1 in zebrafish assessed as severity of embryonic axis dorsalization at 1 uM treated at 3 hrs post-fertilization measured at 48 hrs", "design": "scale not given: the % may be the effect or the level left"}, "Danio rerio [4]": {"species": "Danio rerio", "assay": "Inhibition of BMPR1 in zebrafish assessed as embryonic axis dorsalization at 20 uM treated at 2 hrs post-fertilization measured after 36 hrs in presence of 1 ng chordin morpholino", "summary_of_the_method": "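Wild-type zebrafish embryos injected with 1 ng chordin morpholino, then exposed to vehicle or compound (20 µM) at 2 h.p.f. Photographed at 36 h.p.f. to score the intermediate cell mass and ventral tail fin structures.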"}, "Danio rerio [5]": {"species": "Danio rerio", "assay": "Inhibition of BMPR1 in zebrafish assessed as penetrance of moderate embryonic axis dorsalization at 10 uM treated at 2 to 8 hrs post-fertilization measured at 48 hrs", "design": "scale not given: the % may be the effect or the level left", "summary_of_the_method": "as §1"}, "Danio rerio [6]": {"species": "Danio rerio", "assay": "Inhibition of BMPR1 in zebrafish assessed as penetrance of mild embryonic axis dorsalization at 7.5 uM treated at 3 hrs post-fertilization measured at 48 hrs", "design": "scale not given: the % may be the effect or the level left", "summary_of_the_method": "as §1"}, "Danio rerio [7]": {"species": "Danio rerio", "assay": "Inhibition of BMPR1 in zebrafish assessed as penetrance of moderate embryonic axis dorsalization at 7.5 uM treated at 3 hrs post-fertilization measured at 48 hrs", "design": "scale not given: the % may be the effect or the level left"}, "Danio rerio [8]": {"species": "Danio rerio", "assay": "Inhibition of BMPR1 in zebrafish assessed as penetrance of moderate embryonic axis dorsalization at 10 uM treated at 6 to 8 hrs post-fertilization measured at 48 hrs", "design": "scale not given: the % may be the effect or the level left", "summary_of_the_method": "as §1"}, "Danio rerio [9]": {"species": "Danio rerio", "assay": "Inhibition of BMPR1-mediated osteoblast differentiation in zebrafish assessed as decrease in alkaline phosphatase level at 1 to 4 uM treated at 24 hrs post-fertilization measured on day 10 post-fertilization"}, "Mus musculus [10]": {"species": "Mus musculus", "assay": "Inhibition of BMPR1-mediated Smad-1 phosphorylation in BMP6-stimulated mouse PASMC at 4 uM treated 30 mins before BMP6 challenge measured after 30 mins by immunoblot analysis", "summary_of_the_method": "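PASMCs (wild-type or BMPR-II–deficient) were kept 24 h in RPMI with 0.5% FCS, preincubated 30 min with compound or vehicle, then stimulated 30 min with recombinant BMP (10 ng ml−1). Extracts in SDS-lysis buffer were immunoblotted for phospho-SMAD1/5/8, with total SMAD1 and α-tubulin as loading controls. Bands were quantitated by phosphorimager.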"}, "Danio rerio [11]": {"species": "Danio rerio", "assay": "Inhibition of BMPR1 in zebrafish assessed as penetrance of moderate embryonic axis dorsalization at 5 uM treated at 3 hrs post-fertilization measured at 48 hrs", "design": "scale not given: the % may be the effect or the level left"}, "Danio rerio [12]": {"species": "Danio rerio", "assay": "Inhibition of BMPR1 in zebrafish assessed as severity of embryonic axis dorsalization at 10 uM treated at 2 to 8 hrs post-fertilization measured at 48 hrs", "design": "scale not given: the % may be the effect or the level left"}, "Mus musculus [13]": {"species": "Mus musculus", "assay": "Inhibition of BMPR1-mediated Smad-5 phosphorylation in BMP4-stimulated mouse BMPR2 deficient PASMC at 4 uM treated 30 mins before BMP4 challenge measured after 30 mins by immunoblot analysis"}, "Danio rerio [14]": {"species": "Danio rerio", "assay": "Inhibition of BMPR1 in zebrafish assessed as penetrance of moderate embryonic axis dorsalization at 10 uM treated continuously from 8 hrs post-fertilization measured at 48 hrs", "design": "scale not given: the % may be the effect or the level left"}, "Danio rerio [15]": {"species": "Danio rerio", "assay": "Inhibition of BMPR1 in zebrafish assessed as severity of embryonic axis dorsalization at 5 uM treated at 3 hrs post-fertilization measured at 48 hrs", "design": "scale not given: the % may be the effect or the level left"}, "Mus musculus [16]": {"test_system": "Mus musculus", "assay": "Increase in serum iron concentration in C57BL/6 mouse at 10 mg/kg, iv after 24 hrs", "format": "functional"}}, "note": "Activity calls are given as the source filed them. No cut-off for these calls is given here."}
{"smiles": "c1cc(-c2cnn3cc(-c4ccc(OCCN5CCCCC5)cc4)cnc23)ccn1", "note": "[DORSOMORPHIN]", "values": [{"measurement": "Activity", "setting": "Danio rerio [1]", "value": 0, "unit": "%"}, {"measurement": "Activity", "setting": "Danio rerio [2]", "value": 78, "unit": "%"}, {"measurement": "Activity", "setting": "Danio rerio [3]", "value": 0, "unit": "%"}, {"measurement": "inhibition", "setting": "Danio rerio [4]", "value": "Active"}, {"measurement": "Activity", "setting": "Danio rerio [5]", "value": 0, "unit": "%"}, {"measurement": "Activity", "setting": "Danio rerio [6]", "value": 58, "unit": "%"}, {"measurement": "Activity", "setting": "Danio rerio [7]", "value": 42, "unit": "%"}, {"measurement": "Activity", "setting": "Danio rerio [8]", "value": 5, "unit": "%"}, {"measurement": "inhibition", "setting": "Danio rerio [9]", "value": "Active"}, {"measurement": "inhibition", "setting": "Mus musculus [10]", "value": "Active"}, {"measurement": "Activity", "setting": "Danio rerio [11]", "value": 0, "unit": "%"}, {"measurement": "Activity", "setting": "Danio rerio [12]", "value": 100, "unit": "%"}, {"measurement": "inhibition", "setting": "Mus musculus [13]", "value": "Active"}, {"measurement": "Activity", "setting": "Danio rerio [14]", "value": 0, "unit": "%"}, {"measurement": "Activity", "setting": "Danio rerio [15]", "value": 19, "unit": "%"}, {"measurement": "Activity", "setting": "Mus musculus [16]", "value": 60, "unit": "%"}]}
